Results on two compounds are retold here after ChEMBL document CHEMBL1136924 (J Med Chem, 2009).

The target in series [1] is T1, 5-hydroxytryptamine receptor 3A (Cavia porcellus) (UniProt O70212).
T1 sequence (whole entry): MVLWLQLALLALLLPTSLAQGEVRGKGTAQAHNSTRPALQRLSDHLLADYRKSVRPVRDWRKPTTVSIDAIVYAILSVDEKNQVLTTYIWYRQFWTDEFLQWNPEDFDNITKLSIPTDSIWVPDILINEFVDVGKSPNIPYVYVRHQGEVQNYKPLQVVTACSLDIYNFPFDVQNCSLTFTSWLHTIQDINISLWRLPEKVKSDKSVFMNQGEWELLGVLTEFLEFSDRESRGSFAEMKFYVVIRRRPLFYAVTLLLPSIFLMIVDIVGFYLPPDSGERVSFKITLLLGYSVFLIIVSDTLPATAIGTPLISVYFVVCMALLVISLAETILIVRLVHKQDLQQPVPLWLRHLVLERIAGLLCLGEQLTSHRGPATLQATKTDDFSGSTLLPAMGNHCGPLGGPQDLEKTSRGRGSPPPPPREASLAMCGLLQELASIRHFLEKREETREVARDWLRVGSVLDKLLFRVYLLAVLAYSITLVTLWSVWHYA
In words: Agonist activity at 5HT3 receptor in voltage-stimulated guinea pig left atrium assessed as positive inotropic potency at 100 uM. The class given is functional, tissue-based. The settings on record: Cardiac atrium. A digest of the protocol: (§1)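 Guinea pig left and right atria were hung in a 15 mL bath of PSS (pH 7.4, 95% O2-5% CO2, 35 °C) with ketanserin 1 µM. The right atrium beat spontaneously; the left was paced at 1 Hz. Cumulative doses (0.1-100 µM; DMSO ≤0.3%) were added after 45-60 min stabilization. Rate or isometric force was recorded. EC50 came from Probit analysis, n≥4. Intrinsic activity was taken relative to 5-HT.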

For series [2], the target named is T1, 5-hydroxytryptamine receptor 3A (Cavia porcellus). Nature of the series: Agonist activity at 5HT3 receptor in spontaneously beating guinea pig right atrium assessed as positive chronotropic potency at 100 uM. It is filed as functional, tissue-based. The settings on record: Cardiac atrium. A digest of the protocol: as §1
The target in series [3] is T2, 5-hydroxytryptamine receptor 3A (Rattus norvegicus, UniProt P35563).
T2 sequence (P35563 whole entry): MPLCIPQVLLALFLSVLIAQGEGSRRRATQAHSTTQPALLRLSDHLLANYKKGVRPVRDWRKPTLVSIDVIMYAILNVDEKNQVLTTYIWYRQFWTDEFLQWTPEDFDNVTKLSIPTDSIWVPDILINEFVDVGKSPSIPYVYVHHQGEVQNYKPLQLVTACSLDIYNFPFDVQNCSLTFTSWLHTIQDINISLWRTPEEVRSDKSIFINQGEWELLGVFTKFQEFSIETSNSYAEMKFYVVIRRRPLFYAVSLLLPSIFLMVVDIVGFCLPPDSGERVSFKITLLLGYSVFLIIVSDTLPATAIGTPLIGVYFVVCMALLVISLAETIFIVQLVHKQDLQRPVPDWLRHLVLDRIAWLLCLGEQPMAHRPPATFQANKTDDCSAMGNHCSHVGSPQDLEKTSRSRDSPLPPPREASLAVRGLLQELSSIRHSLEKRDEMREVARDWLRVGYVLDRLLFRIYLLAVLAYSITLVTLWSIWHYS
Nature of the series: Displacement of [3H]LY278584 from 5HT3 receptor in rat cortical homogenate. For orientation: In a radioligand displacement assay an active substance lowers the binding of a labelled ligand.

Series [4] relates to Rattus norvegicus. In words: Antagonist activity at 5HT3 receptor in urethane-anesthetized Sprague-Dawley rat assessed as half-blockade of 1-phenylbiguanide-induced bradycardia at 30 ug/kg, iv administered 5 mins before 1-phenylbiguanide challenge measured after 5 to 30 mins post-treatment by von Bezold-Jarisch reflex test. It is filed as functional, organism-based.
In series [5] the target is 5-hydroxytryptamine receptor 2A (Rattus norvegicus, UniProt P14842). Nature of the series: Displacement of [3H]ketanserin from 5HT2A receptor in rat cortex.
Chain of 5-hydroxytryptamine receptor 2A (P14842 whole entry): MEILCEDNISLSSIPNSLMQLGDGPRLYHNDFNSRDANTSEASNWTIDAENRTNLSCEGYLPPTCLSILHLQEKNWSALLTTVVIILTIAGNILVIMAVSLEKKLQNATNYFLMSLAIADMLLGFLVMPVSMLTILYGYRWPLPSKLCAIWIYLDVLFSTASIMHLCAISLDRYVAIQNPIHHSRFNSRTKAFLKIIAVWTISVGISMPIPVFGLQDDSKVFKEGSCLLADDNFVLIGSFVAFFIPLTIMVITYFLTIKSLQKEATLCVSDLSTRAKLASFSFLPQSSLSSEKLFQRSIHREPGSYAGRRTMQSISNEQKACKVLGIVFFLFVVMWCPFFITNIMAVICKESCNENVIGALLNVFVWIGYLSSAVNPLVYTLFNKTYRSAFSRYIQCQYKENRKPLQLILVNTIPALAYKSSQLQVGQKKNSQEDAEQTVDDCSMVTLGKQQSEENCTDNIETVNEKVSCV
Series [6] relates to Rattus norvegicus. In words: Agonist activity at 5HT3 receptor in urethane-anesthetized Sprague-Dawley rat assessed as induction of bradycardia at 50 ug/kg, iv measured after 5 to 30 mins post-treatment by von Bezold-Jarisch reflex test relative to 40 ug/kg, iv 1-phenylbiguanide. The class given is functional.
Series [7] has as its target T3, 5-hydroxytryptamine receptor 3A (Cavia porcellus, UniProt O70212).
T3 sequence (O70212 whole entry): T1 sequence (whole entry)
Nature of the series: Antagonist activity at 5HT3 receptor in spontaneously beating guinea pig right atrium assessed as inhibition of serotonin-induced maximum response by noncompetitive binding assay. It is filed as tissue-based, Cardiac atrium. A digest of the protocol:
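Spontaneously beating guinea pig right atrium; 5-HT concentration-response curves (0.001-1.0 µM) before and after 30 min antagonist exposure at three concentrations. IC50 is inhibition of 50% of maximal 5-HT response, Probit analysis, n = 4-6.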

Series [8] addresses T4, 5-hydroxytryptamine receptor 1A (Rattus norvegicus, UniProt P19327).
T4 sequence (P19327 whole entry): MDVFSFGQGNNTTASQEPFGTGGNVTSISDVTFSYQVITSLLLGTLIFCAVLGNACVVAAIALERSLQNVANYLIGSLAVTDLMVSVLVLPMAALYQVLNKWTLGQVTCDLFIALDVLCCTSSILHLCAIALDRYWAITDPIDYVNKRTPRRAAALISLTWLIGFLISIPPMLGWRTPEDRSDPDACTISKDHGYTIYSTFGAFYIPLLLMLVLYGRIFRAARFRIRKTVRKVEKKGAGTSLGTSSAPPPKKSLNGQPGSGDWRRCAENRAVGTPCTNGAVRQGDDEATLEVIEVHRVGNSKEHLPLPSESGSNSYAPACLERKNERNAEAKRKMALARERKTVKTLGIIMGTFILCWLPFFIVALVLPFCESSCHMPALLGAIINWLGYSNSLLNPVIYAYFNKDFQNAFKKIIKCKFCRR
Nature of the series: Displacement of [3H]8-OHDPAT from 5HT1A receptor in rat hippocampus. The class given is tissue-based.

The nature of series [9]: Plasma concentration in CD1 albino mouse at 5 mg/kg, ip after 15 mins. The class given is ADME, organism-based. Also on record: dose 5 mg/kg, route intraperitoneal. An outline of the steps:
(§2)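 Male CD1 mice (25-30 g) given ip 5 or 20 mg/kg, killed at set times; trunk blood plasma and brain collected. Solid-phase C18 extraction with internal standard, HPLC-UV at 240 nm. Quantification limits about 0.25 nmol/mL plasma, 0.5 nmol/g brain. Three mice per point. Half-life 0.693/β; clearance dose·F/AUC.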

Series [10] can be described thus: Plasma concentration in CD1 albino mouse at 20 mg/kg, ip after 15 mins. It is filed as ADME, organism-based. The arrangement: dose 20 mg/kg, route intraperitoneal. An outline of the steps:
as §2

Series [11] can be described thus: Clearance in CD1 albino mouse plasma at 20 mg/kg, ip. It is filed as ADME, organism-based. The arrangement: dose 20 mg/kg, route intraperitoneal. A digest of the protocol:
as §2

Series [12] has as its system Rattus norvegicus. Nature of the series: Antagonist activity at 5HT3 receptor in urethane-anesthetized Sprague-Dawley rat assessed as reduction in 1-phenylbiguanide-induced bradycardia at 100 ug/kg, iv administered 5 mins before 1-phenylbiguanide challenge measured after 5 to 30 mins post-treatment by von Bezold-Jarisch reflex test. It is filed as functional, organism-based.

Series [13] has as its target T1, 5-hydroxytryptamine receptor 3A (Cavia porcellus). Nature of the series: Agonist activity at 5HT3 receptor in spontaneously beating guinea pig right atrium assessed as positive chronotropic potency. The class given is functional, tissue-based. The following applies: Cardiac atrium. An outline of the steps: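 Isolated guinea pig atria in PSS (Tyrode) with ketanserin 1 µM, 95% O2-5% CO2, pH 7.4, 35 °C. Right atrium beating spontaneously (rate); left atrium paced 1 Hz, 0.6-0.8 ms pulses near 50% threshold (force). Isometric recording after 45-60 min stabilization.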

For series [14] the target is unchanged. In words: Intrinsic activity at 5HT3 receptor in spontaneously beating guinea pig right atrium assessed as positive chronotropic potency relative to serotonin. The following applies: Cardiac atrium. A digest of the protocol: as §1
Series [15] deals with Rattus norvegicus. In words: Activity at 5HT3 receptor in urethane-anesthetized Sprague-Dawley rat assessed as effect on heart rate at 100 ug/kg, iv measured after 5 to 30 mins post-treatment by von Bezold-Jarisch reflex test relative to 40 ug/kg, iv 1-phenylbiguanide. The class given is functional, organism-based.

Active and inactive are the calls of the source.

For the compound `N/C(CN1CCN(c2nc3cc(F)ccc3n3cccc23)CC1)=N\O`, the pD2 result in series [1] and in series [2] was “inactive” in each case. Moreover, the Ki is 0.0008 µM in series [3], more than 10 µM in [5] and more than 10 µM in [8]. Besides, in the series on Rattus norvegicus [4], the outcome was Active. Besides, in the series with Rattus norvegicus [6], the Activity was 60%. Moreover, the IC50 in series [7] is 5.75 µM.
Consider `N[C@@H](CN1CCN(c2nc3cc(F)ccc3n3cccc23)CC1)C(=O)O`, for which the concentration at 0.25 h in [9] was 2 µM; in [10], 12 µM. In addition, the pD2 entry in series [1] was “inactive”. The same compound had a CL/F in [11] of 90 mL/min/kg. For the same compound, the Ki in [3] was 0.0028 µM; in series [5], 5.69 µM; in series [8], 0.446 µM. Besides, the result in the series with Rattus norvegicus [12] was Active. Moreover, the pD2 in [13] was 5.98. Moreover, the Intrinsic activity in series [14] is 0.81. Also, the result in the series on Rattus norvegicus [15] was inactive.

One may read the Ki as the dissociation constant of the complex between target and ligand, obtained from inhibition or displacement. High values mean weaker binding, low ones tighter binding. A word on the IC50: it is the concentration that inhibits the measured activity by half. The CL/F is clearance divided by bioavailability, as obtained after extravascular dosing.
